Source: ChEMBL document CHEMBL3232782, “1,2,3,4,8,9,10,11-octahydrobenzo[j]phenanthridine-7,12-diones as new leads against Mycobacterium tuberculosis” (J Med Chem, 2014)
Values after ≈ are worked out from the molar mass of the structure shown. Active and inactive are the calls of the source. No cut-off for these calls is given here.

Tests used:
[1] = tested on: Mycobacterium tuberculosis; test: Antimycobacterial activity against Mycobacterium tuberculosis H37Rv expressing luciferase assessed as growth inhibition after 6 days by luminometry; assay type: functional; conditions: 144 h
Outline: (§1)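 Strains carried pSMT1 luxAB reporter plasmid. DMSO stocks 10 mM, serially diluted in 7H9 + 10% FCS, triplicate wells. Filtered bacterial suspension at 50 000 RLU/mL. Luminescence read after 6 days using 1% n-decanal substrate. […] Growth temperatures: M.tb 37 °C; M. avium and M. bovis 39 °C.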

[2] = Cytotoxicity against mouse J774A1 cells assessed as cell viability after 24 hrs by Trypan blue exclusion assay; assay type: cell-based; conditions: J774.A1, 24 h
[3] = Selectivity index, ratio of IC50 for mouse J774A1 cells to MIC for Mycobacterium tuberculosis H37Rv expressing luciferase; assay type: toxicity, cell-based, J774.A1; conditions: read-out: Selectivity Index
Outline: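 SI = IC50/MIC. IC50 came from a neutral red uptake assay on J774 A.1 cells after 24 h exposure in DMEM + 10% FCS, with OD 530 nm. […] Both were from triplicate cultures.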

[4] = tested on: Mycobacterium tuberculosis; test: Antimycobacterial activity against Mycobacterium tuberculosis H37Rv expressing luciferase assessed as growth inhibition at 100 uM preincubated with liver S9 fraction for 15 mins followed by incubation with parasite and measured after 6 days by luminometry; assay type: functional, organism-based
Outline: (§2)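 Compounds (100 μM) were preincubated with NADPH/G-6-P-conditioned liver S9 at 37 °C, 5% CO2 for 15 or 30 min. They were then serially diluted and tested against luminescent H37Rv in 7H9 + 10% FCS. Luminescence was read after 6 days with n-decanal.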

[5] = tested on: Mycobacterium tuberculosis; test: Antimycobacterial activity against Mycobacterium tuberculosis H37Rv expressing luciferase assessed as growth inhibition preincubated with liver S9 fraction for 30 mins followed by incubation with parasite and measured after 6 days by luminometry; assay type: functional; outline: as §2
[6] = tested on: Mycobacterium tuberculosis; test: Antimycobacterial activity against Mycobacterium tuberculosis Beijing 17919 expressing luciferase assessed as growth inhibition after 6 days by luminometry; assay type: functional; conditions: Beijing 17919, 144 h; outline: as §1
[7] = tested on: Mycobacterium avium subsp. paratuberculosis; test: Antimycobacterial activity against Mycobacterium avium subsp. paratuberculosis ATCC 19698 expressing luciferase assessed as growth inhibition after 6 days by luminometry; assay type: functional; conditions: ATCC 19698, 144 h; outline: as §1
[8] = Antimycobacterial activity against Mycobacterium avium subsp. avium ATCC 15769 expressing luciferase assessed as growth inhibition after 6 days by luminometry; assay type: functional; conditions: ATCC 15769, 144 h; outline: as §1
[9] = Selectivity ratio of IC90 for Mycobacterium ulcerans 1615 to IC90 for Mycobacterium tuberculosis; assay type: functional
[10] = tested on: Mycobacterium tuberculosis; test: Antimycobacterial activity against Mycobacterium tuberculosis H37Rv expressing luciferase infected in mouse J774A1 cells assessed as inhibition of replication at 0.03 to 0.05 uM measured after 1 to 4 days by luminescence assay; assay type: functional, organism-based; conditions: J774.A1
Outline: (§3)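 J774 A.1 cells (40 000/well) were infected with H37Rv lux at MOI 0.1 in DMEM with penicillin/fungizone and no gentamicin. Serial compound dilutions were added, with treatment starting 24 h post infection. Extracellular bacteria were removed by washes and 1 h 1% gentamicin. Cells were lysed with 1% Triton X-100 and luminescence read with n-decanal. Reduction in RLU versus untreated; INH 0.1 μM control.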

[11] = tested on: Mycobacterium tuberculosis; test: Antimycobacterial activity against Mycobacterium tuberculosis H37Rv expressing luciferase infected in mouse J774A1 cells assessed as inhibition of replication at 0.25 uM measured after 1 to 4 days by luminescence assay; assay type: functional; conditions: J774.A1; outline: as §3
[12] = tested on: Mycobacterium tuberculosis; test: Antimycobacterial activity against Mycobacterium tuberculosis H37Rv expressing luciferase infected in mouse J774A1 cells assessed as inhibition of replication at 0.50 uM measured after 1 to 4 days by luminescence assay; assay type: functional; conditions: J774.A1; outline: as §3
[13] = tested on: Mycobacterium tuberculosis; test: Antimycobacterial activity against Mycobacterium tuberculosis H37Rv expressing luciferase infected in mouse J774A1 cells assessed as inhibition of replication measured after 1 to 4 days by luminescence assay; assay type: functional, J774.A1; outline: as §3
[14] = Genotoxicity in mouse J774A1 cells assessed as DNA strand breaks at 0.25 to 50 uM after 24 hrs by Comet assay; assay type: toxicity, cell-based; conditions: j774.a1, 24 h
Outline: (§4)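 J774 A.1 cells (100 000/well) were exposed to compound serial dilutions in DMEM + 10% FCS for 24 h at 37 °C, 5% CO2. Alkaline comet assay: cells embedded in low-melt agarose, lysed, electrophoresed 20 min at 300 mA, neutralized and stained with gel red. The % tail DNA of 200 nuclei was scored by fluorescence microscopy. Mann–Whitney U test.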

[15] = Selectivity index, ratio of IC50 for mouse J774A1 cells to MIC for Mycobacterium tuberculosis H37Rv expressing luciferase infected in mouse J774A1 cells; assay type: toxicity, cell-based, J774.A1; conditions: read-out: Selectivity Index
Outline: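 SI = neutral red IC50 in J774 A.1 cells (24 h) divided by the intracellular MIC. The intracellular MIC came from luminescent H37Rv in infected J774 A.1 macrophages after 3 days of treatment starting 24 h post infection, with lysate luminescence measured using n-decanal.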

[16] = Genotoxicity in mouse J774A1 cells assessed as DNA strand breaks at 0.25 to 5 uM after 24 hrs by Comet assay; assay type: toxicity, cell-based; conditions: j774.a1, 24 h; outline: as §4

Structure (SMILES)	MIC99 [1] [µM]	IC50 [2] [µM]	selectivity ratio [3]	other results
CC(C)(C)C1CCc2ncc3c(c2C1)C(=O)C1=C(C3=O)C2CCC1CC2 (stereo not given)	8.56 (≈ 2.99 µg/mL)	22.9	2.68	
CCOC(=O)C1CCc2ncc3c(c2C1)C(=O)C1=C(C3=O)C2CCC1CC2 (stereo not given)	0.26 (≈ 0.095 µg/mL)	49.8	191	growth inhibition (GI) [4]: Active; MIC [5]: 0.65 µM (≈ 0.238 µg/mL); MIC [6]: 0.16 µM (≈ 0.0585 µg/mL); MIC [7]: 0.21 µM (≈ 0.0767 µg/mL); MIC [8]: 0.37 µM (≈ 0.135 µg/mL); Selectivity ratio [9]: 10; growth inhibition (GI) [10]: inactive; inhibition at 0.25 µM [11]: 55.8%; inhibition at 0.5 µM [12]: 94.3%; MIC [13]: 2.41 µM (≈ 0.881 µg/mL); Activity [14]: Non-toxic; selectivity ratio [15]: 79.3
Cc1nc2c(c3c1C(=O)c1ccccc1C3=O)CCC(C)C2 (stereo not given)	9.85 (≈ 2.87 µg/mL)	25.7	2.61	
O=C1c2ccccc2C(=O)c2c1cnc1c2CCCC1	9.88 (≈ 2.6 µg/mL)	7.34	0.74	
CC(C)(C)C1CCc2ncc3c(c2C1)C(=O)C1=C(C3=O)C2CCC1C2 (stereo not given)	0.59 (≈ 0.198 µg/mL)	51.4	87	growth inhibition (GI) [4]: Active; MIC [5]: 1.05 µM (≈ 0.352 µg/mL); MIC [6]: 0.33 µM (≈ 0.111 µg/mL); MIC [7]: 0.69 µM (≈ 0.231 µg/mL); MIC [8]: 0.8 µM (≈ 0.268 µg/mL); Selectivity ratio [9]: 6; growth inhibition (GI) [10]: inactive; inhibition at 0.25 µM [11]: 43.8%; inhibition at 0.5 µM [12]: 52.6%; MIC [13]: 2.48 µM (≈ 0.832 µg/mL); Activity [14]: Non-toxic; selectivity ratio [15]: 20.7
Cc1nc2c(c3c1C(=O)c1ccccc1C3=O)CCCC2	17.8 (≈ 4.93 µg/mL)	10.9	0.61	
CCOC(=O)C1CCc2ncc3c(c2C1)C(=O)C1=C(C3=O)C2CCC1C2 (stereo not given)	0.22 (≈ 0.0773 µg/mL)	8.49	38.6	growth inhibition (GI) [4]: Active; MIC [5]: 0.66 µM (≈ 0.232 µg/mL); MIC [6]: 0.14 µM (≈ 0.0492 µg/mL); MIC [7]: 0.44 µM (≈ 0.155 µg/mL); MIC [8]: 1.22 µM (≈ 0.429 µg/mL); Selectivity ratio [9]: 50; growth inhibition (GI) [10]: inactive; inhibition at 0.25 µM [11]: 63.9%; inhibition at 0.5 µM [12]: 86.7%; MIC [13]: 2.38 µM (≈ 0.836 µg/mL); Activity [16]: Non-toxic; selectivity ratio [15]: 10.8
CC1CCc2c(ncc3c2C(=O)c2ccccc2C3=O)C1 (stereo not given)	5.3 (≈ 1.47 µg/mL)	8.13	1.53	
Cc1nc2c(c3c1C(=O)c1ccccc1C3=O)CCCC2C (stereo not given)	17.7 (≈ 5.15 µg/mL)	30.8	1.74	
CC(C)(C)OC(=O)N1CCc2ncc3c(c2C1)C(=O)C1=C(C3=O)C2CCC1C2 (stereo not given)	12.9 (≈ 4.9 µg/mL)	7.33	0.57	
CO[C@H]1/C=C/O[C@@]2(C)Oc3c(C)c(O)c4c(O)c(c(/C=N/N5CCN(C)CC5)c(O)c4c3C2=O)NC(=O)/C(C)=C\C=C\[C@H](C)[C@H](O)[C@@H](C)[C@@H](O)[C@@H](C)[C@H](OC(C)=O)[C@@H]1C [RIFAMPIN]	0.19 (≈ 0.156 µg/mL)	> 100	> 526	
NNC(=O)c1ccncc1 [ISONIAZID]	0.13 (≈ 0.0178 µg/mL)	> 100	> 769	MIC [6]: 0.09 µM (≈ 0.0123 µg/mL); MIC [7]: 0.99 µM (≈ 0.136 µg/mL); MIC [8]: 0.76 µM (≈ 0.104 µg/mL)
Cc1ccc2c3c(cnc2c1)C(=O)c1ccccc1C3=O		3.21	15	MIC [1]: 0.64 µM (≈ 0.175 µg/mL)
CC(C)(C)C1CCc2ncc3c(c2C1)C(=O)C1=C(C3=O)C2CCC1O2 (stereo not given)	7.21 (≈ 2.43 µg/mL)	53.2	7.38	
CC1CCCc2c1ncc1c2C(=O)c2ccccc2C1=O (stereo not given)	14.4 (≈ 4 µg/mL)	14.9	1.03	
CC1CCc2ncc3c(c2C1)C(=O)c1ccccc1C3=O (stereo not given)	9.61 (≈ 2.67 µg/mL)	1.31	0.14	
CC(C)(C)C1CCc2ncc3c(c2C1)C(=O)c1ccccc1C3=O (stereo not given)	9.64 (≈ 3.08 µg/mL)	11.5	1.19	
